From ChEMBL document CHEMBL1147384, “Cytotoxic diterpenoids from the brown alga Dilophus ligulatus” (1993)
Converted amounts (≈) assume the structure as drawn.

Assays:
Format in all cases: functional
Details in all cases: read-out: ED50 (the source's name)
KB = test: Cytotoxicity against human KB cells
Method in brief: (§1)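 Run under the lab's standard cytotoxicity protocols with mercaptopurine as the positive standard. Activity is given as ED50 in μg/ml. Cells were human nasopharynx carcinoma KB, human lung carcinoma NSCLC-N6, murine leukemia P-388, and P-388/DOX, a P-388 line expressing the multidrug-resistance (mdr) gene.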

P388 [1] = test: Cytotoxicity against mouse P388 cells; method in brief: as §1
P388 [2] = test: Cytotoxicity against mouse doxorubicin-resistant P388 cells; method in brief: as §1
[3] = Cytotoxicity against human NSCLC-N6 cells; method in brief: as §1

Compound	EC50 (KB)	EC50 (P388 [1])	EC50 (P388 [2])	EC50 [3]
CC(=O)OC[C@H]1/C(C=O)=C\C/C=C(\C)C[C@H](O)[C@@H]1[C@@H](C)CCC=C(C)C [HYDROXYACETYLDICTYOLAL]	2.1 µg/mL (≈ 5.79 µM)	3.9 µg/mL (≈ 10.8 µM)	9.3 µg/mL (≈ 25.7 µM)	10 µg/mL (≈ 27.6 µM)
CC(=O)O[C@H]1C(=O)C2C1CC/C=C(\C)CC[C@@H]2[C@H](C)CCC=C(C)C (some centres undefined) [ISOACETYLCORIACENONE]	> 10 µg/mL	6 µg/mL (≈ 17.3 µM)	> 10 µg/mL	6.82 µg/mL (≈ 19.7 µM)
Sc1ncnc2nc[nH]c12 [MERCAPTOPURINE ANHYDROUS]	0.54 µg/mL (≈ 3.55 µM)	0.7 µg/mL (≈ 4.6 µM)	0.25 µg/mL (≈ 1.64 µM)	0.76 µg/mL (≈ 4.99 µM)
CC(=O)O[C@@H]1C(=O)C2C1CC/C=C(\C)CC[C@@H]2[C@H](C)CCC=C(C)C (some centres undefined) [ACETYLCORIACENONE]	> 10 µg/mL	4.4 µg/mL (≈ 12.7 µM)	> 10 µg/mL	5.4 µg/mL (≈ 15.6 µM)
CC(=O)O/C=C1/CC/C=C(\C)C[C@@H]2OC(=O)[C@H]1[C@H]2[C@@H](C)CCC=C(C)C [DILOPHOLIDE]	1.5 µg/mL (≈ 4.16 µM)	0.5 µg/mL (≈ 1.39 µM)	12 µg/mL (≈ 33.3 µM)	3.3 µg/mL (≈ 9.15 µM)
CC(=O)O[C@H]1C[C@H](C)[C@H]2C[C@H]2C2=C(COC2=O)[C@H]1[C@H](C)CCC=C(C)C [ACETOXYCRENULIDE]	> 10 µg/mL	> 10 µg/mL	> 10 µg/mL	> 10 µg/mL
